According to ChEMBL document CHEMBL1806467 (Bioorg Med Chem Lett, 2011):
In brackets after ≈: the same amount, converted by molar mass. Activity calls are given as the source filed them. No cut-off for these calls is given here.

Tests used:
MDA-MB-361 = assay: cells; settings: Homo sapiens, MDA-MB-361, 72 h
PC-3 = assay: cells; settings: Homo sapiens, PC-3, 72 h
[1] = Half life in human liver microsomes after 30 mins; format: ADME, Microsome
In short: (§1)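 Drug incubated with liver microsomes of the stated species (rat, nude mouse, human) for 30 min; half-life of drug determined.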

[2] = Half life in nude mouse liver microsomes after 30 mins; format: ADME, Microsome
In short: as §1

[3] = Half life in rat liver microsomes after 30 mins; format: ADME, Microsome
In short: as §1

[4] = Aqueous solubility of the compound at pH 7.4; format: physicochemical; settings: buffer
[5] = biological target: Serine/threonine-protein kinase mTOR (Homo sapiens, UniProt P42345); assay: Inhibition of mTOR
Mus musculus [6] = species: Mus musculus; settings: MDA-MB-361, 10 mg/kg
Mus musculus [7] = species: Mus musculus; settings: MDA-MB-361, 25 mg/kg
Mus musculus [8] = species: Mus musculus; settings: MDA-MB-361, 10 mg/kg; remark: listed apart in the source
Mus musculus [9] = species: Mus musculus; settings: MDA-MB-361, 10 mg/kg; remark: listed apart in the source
Mus musculus [10] = species: Mus musculus; settings: MDA-MB-361, 25 mg/kg; remark: listed apart in the source
Mus musculus [11] = species: Mus musculus; settings: MDA-MB-361, 25 mg/kg; remark: listed apart in the source
Mus musculus [12] = species: Mus musculus; settings: MDA-MB-361, 25 mg/kg; remark: listed apart in the source
Mus musculus [13] = species: Mus musculus; settings: MDA-MB-361, 10 mg/kg; remark: listed apart in the source
Mus musculus [14] = species: Mus musculus; settings: MDA-MB-361, 10 mg/kg; remark: listed apart in the source
Mus musculus [15] = species: Mus musculus; settings: MDA-MB-361, 25 mg/kg; remark: listed apart in the source
[16] = biological target: Phosphatidylinositol 4,5-bisphosphate 3-kinase catalytic subunit alpha isoform (Homo sapiens, UniProt P42336); assay: Inhibition of human PI3Kalpha expressed in SF9 insect cells after 2 hrs by fluorescence polarization assay
Mus musculus [17] = assay: In vivo inhibition of PI3K/mTOR in human MDA-MB-361 cells xenografted nude mouse assessed as induction of cleaved poly-adenosine-diphosphate-ribose polymerase at 50 mg/kg, iv after 8 hrs by immunoblotting; format: functional, organism-based; set-up: dose 50 mg/kg

Chain of Phosphatidylinositol 4,5-bisphosphate 3-kinase catalytic subunit alpha isoform (P42336 whole entry, canonical isoform): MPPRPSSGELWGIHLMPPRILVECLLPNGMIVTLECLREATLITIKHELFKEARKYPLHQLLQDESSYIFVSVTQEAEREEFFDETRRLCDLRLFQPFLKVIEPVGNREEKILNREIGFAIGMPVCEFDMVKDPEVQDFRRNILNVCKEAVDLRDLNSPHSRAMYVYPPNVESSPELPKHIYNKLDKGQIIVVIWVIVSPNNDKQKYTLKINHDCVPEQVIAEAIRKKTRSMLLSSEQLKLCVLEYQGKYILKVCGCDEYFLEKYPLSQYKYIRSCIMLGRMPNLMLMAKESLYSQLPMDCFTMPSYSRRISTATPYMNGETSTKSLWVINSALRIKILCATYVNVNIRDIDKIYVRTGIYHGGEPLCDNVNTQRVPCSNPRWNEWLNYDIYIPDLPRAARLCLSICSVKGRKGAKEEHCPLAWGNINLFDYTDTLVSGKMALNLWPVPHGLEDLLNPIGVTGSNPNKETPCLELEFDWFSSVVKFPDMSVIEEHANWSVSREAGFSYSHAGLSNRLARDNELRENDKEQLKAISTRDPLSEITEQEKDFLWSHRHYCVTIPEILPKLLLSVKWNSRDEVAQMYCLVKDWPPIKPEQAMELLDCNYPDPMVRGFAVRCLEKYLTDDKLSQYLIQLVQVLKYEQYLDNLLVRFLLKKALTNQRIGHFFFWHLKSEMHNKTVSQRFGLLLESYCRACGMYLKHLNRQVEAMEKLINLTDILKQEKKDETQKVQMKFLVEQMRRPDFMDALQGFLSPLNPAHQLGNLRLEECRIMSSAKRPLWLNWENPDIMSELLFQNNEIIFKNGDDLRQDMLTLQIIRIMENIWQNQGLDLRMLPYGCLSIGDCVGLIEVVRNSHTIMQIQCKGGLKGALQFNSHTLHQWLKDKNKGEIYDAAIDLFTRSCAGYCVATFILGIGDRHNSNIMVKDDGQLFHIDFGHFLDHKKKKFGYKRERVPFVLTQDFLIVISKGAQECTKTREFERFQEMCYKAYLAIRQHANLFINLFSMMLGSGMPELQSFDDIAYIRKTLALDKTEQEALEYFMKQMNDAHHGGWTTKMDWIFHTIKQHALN

Row | Structure (SMILES) | IC50 (MDA-MB-361) | IC50 (PC-3) | half-life [1] | half-life [2] | half-life [3] | solubility [4] | other results
1 | COc1nc(-c2ccc(NC(=O)Nc3ccc(C(=O)NCCN(C)C)cc3)cc2)nc(N2CCOCC2)n1 | < 31 nM | 71 nM | > 30 min | > 30 min | > 30 min | > 100 µg/mL | –
2 | CN1CCN(C(=O)c2ccc(NC(=O)Nc3ccc(-c4nc(N5CCOCC5)[nH]c(=O)n4)cc3)cc2)CC1 | > 1000 nM | > 1000 nM | – | – | > 30 min | – | –
3 | O=C(Nc1ccc(C(=O)NCCN2CCCCC2)cc1)Nc1ccc(-c2nc(O[C@H]3CCOC3)nc(N3CCOCC3)n2)cc1 | 5 nM | 18 nM | > 30 min | > 30 min | 27 min | 1 µg/mL (≈ 1.62 µM) | IC50 [5]: 0.4 nM
4 | CN1CCN(C(=O)c2ccc(NC(=O)Nc3ccc(-c4nc(O[C@H]5CCOC5)nc(N5CCOCC5)n4)cc3)cc2)CC1 | – | – | 15 min | > 30 min | 20 min | 1 µg/mL (≈ 1.7 µM) | –
5 | O=C(Nc1ccc(C(=O)NCCN2CCCC2)cc1)Nc1ccc(-c2nc(O[C@H]3CCOC3)nc(N3CCOCC3)n2)cc1 | 8 nM | 27 nM | > 30 min | > 30 min | 28 min | 23 µg/mL (≈ 38.2 µM) | IC50 [5]: 0.3 nM
6 | CN(C)C1CCN(C(=O)c2ccc(NC(=O)Nc3ccc(-c4nc(N5CCOCC5)nc(N5CCOCC5)n4)cc3)cc2)CC1 [GEDATOLISIB] | – | – | > 30 min | > 30 min | > 30 min | 15 µg/mL (≈ 24.4 µM) | inhibition (Mus musculus [6]): Active; inhibition (Mus musculus [7]): Active; inhibition (Mus musculus [8]): Active; inhibition (Mus musculus [9]): Active; inhibition (Mus musculus [10]): Active; inhibition (Mus musculus [11]): Active; inhibition (Mus musculus [12]): Active; inhibition (Mus musculus [13]): Active; inhibition (Mus musculus [14]): Active; inhibition (Mus musculus [15]): Active
7 | CC(C)Oc1nc(-c2ccc(NC(=O)Nc3ccc(C(=O)NCCN(C)C)cc3)cc2)nc(N2CCOCC2)n1 | 11 nM | 41 nM | > 30 min | > 30 min | > 30 min | 3 µg/mL (≈ 5.47 µM) | IC50 [5]: 0.4 nM
8 | CC(C)Oc1nc(-c2ccc(NC(=O)Nc3ccc(C(=O)N(C)CCN(C)C)cc3)cc2)nc(N2CCOCC2)n1 | – | – | > 30 min | 23 min | > 30 min | 15 µg/mL (≈ 26.7 µM) | –
9 | COc1nc(-c2ccc(NC(=O)Nc3ccc(C(=O)N4CCNC(C)(C)C4)cc3)cc2)nc(N2CCOCC2)n1 | 30 nM | 111 nM | > 30 min | > 30 min | 29 min | 61 µg/mL (≈ 112 µM) | IC50 [5]: 18.5 nM; IC50 [16]: 1.4 nM
10 | CN1CCN(C(=O)c2ccc(NC(=O)Nc3ccc(-c4nc(OC5COC5)nc(N5CCOCC5)n4)cc3)cc2)CC1 | – | – | – | – | > 30 min | 4 µg/mL (≈ 6.96 µM) | –
11 | CN(C)C1CCN(C(=O)c2ccc(NC(=O)Nc3ccc(-c4nc(O[C@H]5CCOC5)nc(N5CCOCC5)n4)cc3)cc2)CC1 | – | – | 18 min | > 30 min | – | – | –
12 | CN(C)CCN(C)C(=O)c1ccc(NC(=O)Nc2ccc(-c3nc(O[C@H]4CCOC4)nc(N4CCOCC4)n3)cc2)cc1 | – | – | > 30 min | > 30 min | 27 min | > 100 µg/mL | inhibition (Mus musculus [7]): Active; inhibition (Mus musculus [10]): Active; inhibition (Mus musculus [11]): Active; inhibition (Mus musculus [12]): Active; inhibition (Mus musculus [15]): Active
13 | COc1nc(-c2ccc(NC(=O)Nc3ccc(C(=O)N(C)CCN(C)C)cc3)cc2)nc(N2CCOCC2)n1 | 15 nM | 34 nM | > 30 min | > 30 min | 15 min | > 100 µg/mL | –
14 | COc1nc(-c2ccc(NC(=O)Nc3ccc(C(=O)NCCN4CCCCC4)cc3)cc2)nc(N2CCOCC2)n1 | < 31 nM | 69 nM | > 30 min | > 30 min | > 30 min | > 100 µg/mL | –
15 | CN1C2CCC1CC(Oc1nc(-c3ccc(NC(=O)Nc4ccc(C(N)=O)cc4)cc3)nc(N3CCOCC3)n1)C2 (stereo not drawn) | – | – | – | – | 4 min | 62 µg/mL (≈ 111 µM) | –
16 | CC(C)Oc1nc(-c2ccc(NC(=O)Nc3ccc(C(=O)N4CCN(C)CC4)cc3)cc2)nc(N2CCOCC2)n1 | – | – | > 30 min | > 30 min | 17 min | – | –
17 | COc1nc(-c2ccc(NC(=O)Nc3ccc(C(=O)N4CCN(C)CC4)cc3)cc2)nc(N2CCOCC2)n1 | 35 nM | 91 nM | > 30 min | > 30 min | 16 min | 3 µg/mL (≈ 5.63 µM) | IC50 [16]: 1.2 nM
18 | CNCCN(C)C(=O)c1ccc(NC(=O)Nc2ccc(-c3nc(OC)nc(N4CCOCC4)n3)cc2)cc1 | 110 nM | 374 nM | > 30 min | > 30 min | > 30 min | > 100 µg/mL | –
19 | CCn1nnc2c(N3CCOCC3)nc(-c3ccc(NC(=O)Nc4ccc(C(=O)N5CCN(C)CC5)cc4)cc3)nc21 | 8 nM | – | > 30 min | > 30 min | – | – | IC50 [5]: 2 nM; inhibition (Mus musculus [17]): Active
